According to ChEMBL document CHEMBL3351585, “Design, synthesis and biological evaluation of novel peptides with anti-cancer and drug resistance-reversing activities” (Eur J Med Chem, 2015):
Blank lines part the entries; values can stand above or below the compound they belong to. Calls of active or inactive are those of the source. The calls are words filed in the database; no cut-off is given here.

Experiments:
[1] = Increase in adriamycin uptake in human MCF7/ADR cells at 10 uM after 2.5 hrs by fluorescence microscopy; type: ADME, cell-based; conditions: nci/adr-res
Summary of the method: (§1)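 2 × 10^5 MCF-7/ADM or K562/ADM cells were co-incubated 2.5 h with ADM plus peptide, or with verapamil as comparator. Cells were washed with cold PBS and ADM fluorescence was imaged by fluorescence microscopy.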

[2] = tested on: K562/Adr; experiment: Potentiation of adriamycin-induced cytotoxicity against human K562/ADR cells at 10 uM after 48 hrs by MTT assay; type: functional, cell-based
Summary of the method: (§2)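 ADM-resistant MCF-7/ADM or K562/ADM cells, grown in RPMI1640 with 10% FBS at 37 °C and 5% CO2, were seeded at 1 × 10^4 per well and held 24 h. Fixed peptide was added, followed by graded ADM concentrations, for 48 h. MTT was then given for 4 h at 37 °C, formazan dissolved in DMSO and absorbance read at 570 nm. Verapamil served as positive control.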

[3] = Increase in adriamycin uptake in human K562/ADR cells at 10 uM after 2.5 hrs by fluorescence microscopy; type: ADME, cell-based; summary of the method: as §1
[4] = tested on: NCI/ADR-RES; experiment: Potentiation of adriamycin-induced cytotoxicity against human MCF7/ADR cells at 10 uM after 48 hrs by MTT assay; type: functional, cell-based; summary of the method: as §2
[5] = Increase in adriamycin uptake in human MCF7/ADR cells at 10 uM after 2.5 hrs by fluorescence spectrophotometry; type: ADME, cell-based; conditions: nci/adr-res
Summary of the method: (§3)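 2 × 10^5 MCF-7/ADM or K562/ADM cells were co-incubated 2.5 h with ADM plus peptide, or with verapamil as comparator. After washing in cold PBS, cells were lysed in 0.75 M HCl/0.2% Triton X-100 in isopropanol. Lysate ADM fluorescence was measured by spectrofluorometry at ex 460/em 610 nm.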

[6] = Increase in adriamycin uptake in human K562/ADR cells at 10 uM after 2.5 hrs by fluorescence spectrophotometry; type: ADME, cell-based; summary of the method: as §3
[7] = tested on: MCF7; experiment: Induction of cytochrome c release in mitochondria of human MCF7 cells at 8 uM incubated for 2 hrs by ELISA method (reference value: 347.8 +/- 14.5 ng); type: functional
[8] = Increase in adriamycin uptake in human K562/ADR cells at 1 uM after 2.5 hrs by fluorescence microscopy; type: ADME, cell-based; summary of the method: as §1
[9] = tested on: MCF7; experiment: Induction of cytochrome c release in human MCF7 cells at 8 uM incubated for 2 hrs by ELISA method (reference value: 364.2 +/- 20.5 ng); type: functional
[10] = Cytotoxicity against human GES-1 cells after 48 hrs by MTT assay; type: cell-based; conditions: GES1, 48 h
Summary of the method: (§4)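 Cells grown in RPMI1640 with 10% heat-inactivated FBS and 1% penicillin-streptomycin at 37 °C, 5% CO2. Log-phase cells were seeded at 5 × 10^3/well 24 h before treatment, exposed to a range of peptide concentrations for 48 h, then given MTT for 4 h. Formazan was dissolved in DMSO and A490 read. Survival was computed relative to untreated wells, and IC50 taken from the survival curve.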

[11] = Drug uptake in cytosol of human MCF7 cells at 8 uM incubated for 5 mins or 30 mins by fluorescein isothiocyanate labeling based fluorescence microscopy; type: ADME, cell-based
Summary of the method: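 MCF-7 cells were plated at 1 × 10^5/well and grown 24 h, then exposed to FITC-labeled peptides for 5 min or 30 min. Cells were washed three times with cold PBS, and intracellular fluorescence was imaged by fluorescence microscopy.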

[12] = tested on: MCF7; experiment: Induction of mitochondrial membrane potential depolarization in human MCF7 cells at 8 uM incubated for 2 hrs by JC1 staining; type: functional, cell-based
Summary of the method: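 MCF-7 cells plated at 1 × 10^5 per well, grown 24 h, then exposed to peptide for 2 h. Mitochondrial membrane potential was assessed with a JC-1 mitochondrial membrane potential kit. Green (monomer) and red (J-aggregate) fluorescence were imaged, with merged orange taken as normal potential.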

[13] = tested on: MCF7; experiment: Induction of cytochrome c release in cytoplasm of human MCF7 cells at 8 uM incubated for 2 hrs by ELISA method (reference value: 44.1 +/- 2.7 ng); type: functional
[14] = tested on: MCF7; experiment: Anticancer activity against human MCF7 cells after 48 hrs by MTT assay; type: functional, cell-based; conditions: MCF7, 48 h; summary of the method: as §4
[15] = tested on: K562; experiment: Anticancer activity against human K562 cells after 48 hrs by MTT assay; type: functional, cell-based; conditions: K562, 48 h; summary of the method: as §4
[16] = tested on: MCF7; experiment: Antimigratory activity in human MCF7 cells assessed as inhibition of cell migration at 1 uM incubated for 48 hrs by transwell migration assay; type: functional, cell-based
Summary of the method: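 Transwell chambers with a porous membrane separating upper and lower compartments. 4 × 10^4 MCF-7 cells were placed in the upper chamber in peptide-containing medium and incubated 48 h. Cells that reached the lower membrane surface were counted.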

[17] = tested on: MCF7; experiment: Antimigratory activity in human MCF7 cells assessed as inhibition of cell migration at 1 uM incubated for 48 hrs by wound healing assay; type: functional, cell-based
Summary of the method: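 MCF-7 cells were seeded at 2 × 10^5/well and grown 24 h to 90% confluence. A cell-free gap was scratched, and cells migrated in serum-free medium with peptide for 48 h. Wound closure was photographed at 0 h and 48 h.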

[18] = tested on: MCF7; experiment: Induction of cytochrome c release in extracellular region of human MCF7 cells at 8 uM incubated for 2 hrs by ELISA method (reference value: 15.7 +/- 0.77 ng); type: functional
[19] = Increase in adriamycin uptake in human K562/ADR cells at 1 uM after 2.5 hrs by fluorescence spectrophotometry; type: ADME, cell-based; summary of the method: as §3
[20] = tested on: NCI/ADR-RES; experiment: Potentiation of adriamycin-induced cytotoxicity against human MCF7/ADR cells at 1 uM after 48 hrs by MTT assay; type: functional, cell-based; summary of the method: as §2
[21] = tested on: MCF7; experiment: Induction of cell membrane alteration in human MCF7 cells at 8 uM incubated for 30 mins by acridine orange/ethidium bromide double staining method; type: functional, cell-based
Summary of the method: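 MCF-7 cells were plated at 1 × 10^5/well and grown 24 h, then given peptide for 30 min. Cells were washed twice with PBS and stained 10 min in the dark with cold PBS containing acridine orange and ethidium bromide. Excess dye was washed off, then cells were imaged by fluorescence microscopy. Red EB staining marks membrane-compromised cells.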

[22] = Retention time of the compound by UPLC method; type: physicochemical
[23] = tested on: MCF7; experiment: Induction of cell membrane morphology changes in human MCF7 cells at 8 uM incubated for 30 mins by scanning electron microscopy; type: functional, cell-based
Summary of the method: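 MCF-7 cells were grown 24 h on coverslips at 1 × 10^5/well and exposed to peptide for 30 min. Cells were gently PBS-washed, fixed in 2.5% glutaraldehyde, and examined by scanning electron microscopy.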

[24] = Increase in adriamycin uptake in human MCF7/ADR cells at 1 uM after 2.5 hrs by fluorescence spectrophotometry; type: ADME, cell-based; conditions: nci/adr-res; summary of the method: as §3
[25] = Toxicity in rabbit erythrocytes assessed as induction of hemolysis at 160 uM incubated for 1 hr by microplate reader assay; type: cell-based, Oryctolagus cuniculus; conditions: erythrocyte
Summary of the method: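 Rabbit red blood cells in PBS were mixed 1:1 by volume with peptide solution and incubated 1 h at 37 °C, then spun at 1000 g for 5 min. Hemoglobin in the supernatant was read at 540 nm. PBS defined 0% hemolysis and 0.1% Triton X-100 defined 100%.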

[26] = Anticancer activity against human MCF7/ADR cells after 48 hrs by MTT assay; type: functional, cell-based; conditions: NCI/ADR-RES; summary of the method: as §4
[27] = tested on: K562/Adr; experiment: Potentiation of adriamycin-induced cytotoxicity against human K562/ADR cells at 1 uM after 48 hrs by MTT assay; type: functional, cell-based; summary of the method: as §2
[28] = Increase in adriamycin uptake in human MCF7/ADR cells at 1 uM after 2.5 hrs by fluorescence microscopy; type: ADME, cell-based; conditions: nci/adr-res; summary of the method: as §1
[29] = Anticancer activity against human K562/ADR cells after 48 hrs by MTT assay; type: functional, cell-based; summary of the method: as §4

Activity [1]: Active
Activity [3]: Active
Activity [5]: Active
Activity [6]: Active
Compound: COc1ccc(CCN(C)CCCC(C#N)(c2ccc(OC)c(OC)c2)C(C)C)cc1OC (centres undefined) [VERAPAMIL]
Activity [2]: Active
Activity [4]: Active

Activity [8]: Active
Drug uptake [11]: Active
IC50 [14]: 8.3 µM
IC50 [15]: 5.5 µM
Activity [19]: Active
Retention_time [22]: 3.22 min
Activity [24]: Active
Activity [28]: Active
Compound: H-VKRFKKFFRKLKKKV-NH2
Activity [7]: 303.2 ng
Activity [9]: 359.1 ng
IC50 [10]: 123 µM
Activity [12]: Active
Activity [13]: 59.6 ng
inhibition [16]: Active
inhibition [17]: Active
Activity [18]: 15 ng
Activity [20]: Active
Activity [21]: Active
Activity [23]: Active
Activity [25]: Non-toxic
IC50 [26]: 8.6 µM
Activity [27]: Active
IC50 [29]: 5.5 µM
